Hits are enriched below; roughly 2.6% of the tested compounds scored in any of these assays.
ARFGAP1 inhibitor = inhibits rat ARF GTPase activating protein 1. Arfgap1-stimulated ARF1 GTP hydrolysis, GDP FP detection. inhibition, % at 16.5 µM. 0.26% of 360,000 active. AID 651572;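 active means inhibition above a per-plate limit, mean inhibition of low control wells plus 3 SD, cut at about 25% in these data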
Target sequence (Q62848 1-136 limits assumed): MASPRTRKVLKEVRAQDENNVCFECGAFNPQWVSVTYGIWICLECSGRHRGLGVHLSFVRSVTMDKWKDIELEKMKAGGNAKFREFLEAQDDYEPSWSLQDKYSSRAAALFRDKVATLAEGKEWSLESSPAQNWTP
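Replicates: Single well per compound | Assay system: Truncated rat Arfgap1 GAP domain | Control set: No-Arfgap1 wells (100%) versus DMSO full-reaction wells (0%) | Times: Enzyme reaction 120 min at 25 °C after 20 min preincubation | Reagent: Human ARF1(Δ1-17)-GTP substrate | Measured by: Tracer-displacement fluorescence polarization with EDTA stop, 620/688 nm | Measure: Percent inhibition of Arfgap1-stimulated GTP hydrolysis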
SMARCA2 act = increases SMARCA2 function in MMTV reporter cells. MG213 cells, MMTV-luciferase reporter, dexamethasone, overnight. activation, % at 9.1 µM. 1% of 370,000 active; in the data active means activation above about 7.8%
esBAF inh = inhibitors of esBAF chromatin remodeling in mouse ES cells; reporter increase, % at 12.5 µM; Bmi1-luciferase knock-in reporter, 24 h; 100% = twice the neutral-well signal; 2% of 350,000 active; in the data active means activation above about 40%;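 further: a rise in the Bmi1 reporter signal indicates esBAF inhibition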
ASAP1 GAP inh = inhibitors of human ASAP1 ArfGAP activity; inhibition, % at 16.5 µM; Q9ULH1; AID 624377; 0.19% of 360,000 active; ASAP1-stimulated ARF1 GTP hydrolysis, GDP FP detection; in the data active means inhibition above about 25%
Target sequence (Q9ULH1 325-724 limits assumed): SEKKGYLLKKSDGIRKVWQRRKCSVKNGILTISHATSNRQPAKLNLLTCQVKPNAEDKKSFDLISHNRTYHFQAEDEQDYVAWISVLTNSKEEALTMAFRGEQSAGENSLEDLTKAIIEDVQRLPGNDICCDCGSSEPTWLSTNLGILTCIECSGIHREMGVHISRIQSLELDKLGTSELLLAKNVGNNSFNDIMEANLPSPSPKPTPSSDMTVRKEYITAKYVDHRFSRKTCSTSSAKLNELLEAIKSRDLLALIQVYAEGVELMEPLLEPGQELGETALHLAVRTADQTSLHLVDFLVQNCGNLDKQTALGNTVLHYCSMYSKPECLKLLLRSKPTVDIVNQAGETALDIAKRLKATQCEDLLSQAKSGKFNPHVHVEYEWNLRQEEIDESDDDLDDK
ARFGAP1 confirm = confirmation of rat ARFGAP1 inhibitors; ARFGAP1-stimulated ARF1 GTP hydrolysis, GDP tracer FP; shares compounds with ARFGAP1 inhibitor; 30% of 890 active; inhibition, % at 16.5 µM;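 active means average inhibition over triplicates above the hit cutoff set in the earlier primary screen, cut at about 25% in these data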
A number is an active result; i = inactive; nt = no result shown; + = active, no number.

SMILES | ARFGAP1 inhibitor | SMARCA2 act | esBAF inh | ASAP1 GAP inh | ARFGAP1 confirm
C[C@H]1CN([C@@H](C)CO)C(=O)c2cccc(NC(=O)Nc3ccc4c(c3)OCO4)c2O[C@H]1CN(C)C(=O)Nc1ccc2c(c1)OCO2 | nt | nt | i | nt | nt
COCCNc1oc(-c2ccc(F)cc2)nc1C#N | i | i | i | i | nt
COc1ccc(S(=O)(=O)Nc2ccc3c(c2)[C@@H]2C[C@@H](CC(=O)NCC4CC4)O[C@H](CO)[C@@H]2O3)cc1 | nt | nt | i | nt | nt
Cc1ccc(S(=O)(=O)Nc2ccc3c(c2)C(=O)N([C@@H](C)CO)C[C@H](C)[C@H](CN(C)C(=O)c2ccccc2)OCCCC[C@@H](C)O3)cc1 | nt | nt | i | nt | nt
CCC(=O)Nc1ccc2c(c1)OC[C@H](C)N(C(=O)C1CC1)C[C@H](C)[C@H](OC)CN(C)C2=O | nt | nt | i | nt | nt
CCC(=O)N[C@@H]1CC[C@H](CCn2cc(CN(C)C)nn2)O[C@@H]1CO | nt | nt | i | nt | nt
CC(=O)OCC(=O)Nc1cc(S(=O)(=O)N2CCCCCC2)ccc1Cl | 25 | i | i | i | i
O=C(CCc1c[nH]c2ccccc12)Nc1ccc(Nc2ccccc2)cc1 | 27 | i | nt | i | i
O=[N+]([O-])c1ccc2[nH]c3nc4ccccc4nc3c2c1 | 26.4 | i | i | i | 37.5
COc1ccccc1-c1ccc([C@H]2[C@H](C#N)N(C(=O)C3CC3)[C@H]2CO)cc1 | nt | nt | i | nt | nt
CO[C@@H]1CN(C)C(=O)c2ccc(NS(C)(=O)=O)cc2OC[C@@H](C)N(Cc2ccccn2)C[C@H]1C | nt | nt | i | nt | nt
COCC(=O)N1C[C@H](C)[C@H](OC)CN(C)C(=O)c2ccc(NC(=O)C3CCC3)cc2OC[C@H]1C | nt | nt | i | nt | nt
CO[C@@H]1CN(C)C(=O)c2cc(NC(C)=O)ccc2OC[C@H](C)N(Cc2ccc(F)cc2)C[C@H]1C | nt | nt | i | nt | nt
Brc1ccc(-c2noc3c2-c2nc(-c4ccccc4)sc2CC3)cc1 | 27.4 | i | i | i | i
COc1ccc(-c2cccc(-c3cc(=O)oc4cc(OC)cc(OC)c34)c2)cc1 | i | i | i | i | nt
CCOc1ccc(NC(=S)Nc2ccc3nsnc3c2)cc1 | 26.4 | i | nt | i | i
C[C@H]1CCCCO[C@H](CN(C)C(=O)C2CCCCC2)[C@@H](C)CN([C@@H](C)CO)C(=O)c2cc(N(C)C)ccc2O1 | nt | nt | i | nt | nt
CC(C)CC#Cc1cnc2c(c1)C(=O)N([C@H](C)CO)C[C@@H](C)[C@H](CN(C)C(=O)c1cnccn1)O2 | nt | nt | i | nt | nt
O=C(Nc1ccc(Nc2ccncc2)cc1)c1ccc(Nc2ccnc3ccc([N+](=O)[O-])cc23)cc1[N+](=O)[O-] | 74.1 | i | nt | i | +
OC[C@@H]1CN(Cc2ccc(F)cc2)C[C@H](n2cnc3c(Nc4ccccc4)ncnc32)O1 | 38 | i | i | i | i
NNC(=O)c1ccc(COc2ccc3c(c2)CCC3)o1 | i | i | nt | i | nt
COc1cccc(NC(=O)N2CCc3nc(Nc4cc(Cl)cc(Cl)c4)ncc3C2)c1 | i | i | i | i | nt
CCOC(=O)c1ccc(NC(=S)N(CCCN2CCCC2)Cc2cccs2)cc1 | 25 | i | i | i | i
O=C(NC1(O)C(=O)c2ccccc2C1=O)c1c(Cl)cccc1Cl | 26 | i | nt | i | i
Cc1ccc(NC(=O)NNC(=O)COc2ccc([N+](=O)[O-])cc2)cc1C | 32 | i | i | i | 34
SMILES | ARFGAP1 inhibitor | SMARCA2 act | esBAF inh | ASAP1 GAP inh | ARFGAP1 confirm
COc1ccc(-n2c(SCCNCCO)nc3sc4c(c3c2=O)CCCC4)cc1 | 32 | i | i | i | i
COc1ccc(CCNC(=O)CN(c2ccccc2OC)S(C)(=O)=O)cc1 | 28 | i | i | i | i
C[C@H](CO)N1C[C@H](C)[C@@H](CN(C)C(=O)Nc2cccc3ccccc23)Oc2ccc(NC(=O)Cc3cn(C)c4ccccc34)cc2C1=O | nt | nt | i | nt | nt
O=C(Nc1nccs1)c1cc(S(=O)(=O)N2CCCCC2)ccc1Cl | i | i | i | i | nt
O=C(Cn1nc(-c2ccccc2)ccc1=O)Nc1ccc(-n2cnnn2)cc1 | i | i | i | i | nt
CC(=O)c1ccc(NC(=S)NCCc2ccc(S(N)(=O)=O)cc2)cc1 | i | i | i | i | nt
CCOc1ccc(Cl)cc1-c1cc(C(=O)Nc2ccc(OC)cc2OC)[nH]n1 | 60.4 | i | i | i | 121.3
CCCN(CCC)CCNC(=O)c1cc2c(-c3ccc(Cl)cc3)nn(C)c2s1 | 28 | i | i | i | i
COc1ccc([C@H]2C[C@@H](n3cc(COC(=O)c4ccccc4)nn3)[C@H](O)CN2C(=O)C2CCCCC2)cc1 | 26.2 | i | i | i | i
O=C(Nc1ccc2oc(=O)ccc2c1)c1ccc(-c2cccc([N+](=O)[O-])c2)o1 | 70.8 | i | nt | 62.5 | 106.8
Cn1c2ccccc2c(=O)c2ccc(-c3ccc4c(c3)OCO4)cc21 | 37 | i | 49 | i | 90
O=C(N/N=C/c1ccccc1)c1[nH]ncc1Br | 28 | i | i | i | i
Cn1c(SCc2ccccc2Cl)nc2ccccc21 | i | i | nt | i | nt
COc1ccc2c(c1)C(c1ccc(C)o1)=NNC(c1cccnc1)=N2 | 25 | i | i | i | i
COc1cccc(N2CCN(c3nc(C)c(C)c(=O)[nH]3)CC2)c1 | i | i | i | i | nt
CCNC(=O)COc1ccc(-c2ccccc2)cc1 | i | i | i | i | nt
COc1ccc(CNC(=O)c2sc(=O)n(Cc3ccc(-c4ccccc4)cc3)c2C)cc1OC | 26 | i | i | i | i
N/C(=N\OC(=O)c1ccccc1Cl)c1ccccn1 | i | i | i | i | nt
CN(C(=O)CCN1CCCO1)C1CCCN(Cc2ccccc2F)C1 (stereo not drawn) | i | i | i | i | nt
COc1ccc(S(=O)(=O)Nc2ccc3c(c2)C(=O)N([C@@H](C)CO)C[C@@H](C)[C@@H](CN(C)C(=O)CCCN(C)C)OCCCC[C@H](C)O3)cc1 | nt | nt | i | nt | nt
O=C(N/N=C/c1ccc(Cl)cc1)C(=O)N1CCCCCC1 | 25 | i | i | i | i
COc1ccc(NC(=O)CN(C)C(=O)c2cn(-c3ccccc3)nc2-c2ccc(Cl)cc2)cc1 | 27 | i | i | i | i
COc1cc(OC)cc(C(=O)Nc2ccccc2-c2nnn(CC(=O)Nc3cc(C)on3)n2)c1 | 25 | i | i | i | 31
O=C(CCNC(=O)c1ccc([N+](=O)[O-])cc1)NCCC1=CCCCC1 | i | i | i | i | nt
Cc1cc(C)c2nc(C)cc(N/N=C/c3ccc(O)cc3)c2c1 | 26 | i | i | i | 40
COc1ccc(C(=O)Nc2nc3ccccc3s2)cc1 | i | i | i | i | nt
COc1ccccc1NC(=O)Cc1csc(NC(=S)Nc2ccc(C)cc2)n1 | 27 | i | i | i | i
Cc1ccc(NC(=O)CN(C)C(=O)c2ccc(Sc3nncn3C)c([N+](=O)[O-])c2)cc1 | + | i | i | i | i

Compound activity: PubChem BioAssay, several laboratories
